Reference: ChEMBL document CHEMBL4024721, “C-2 (E)-4-(Styryl)aniline substituted diphenylpyrimidine derivatives (Sty-DPPYs) as specific kinase inhibitors targeting clinical resistance related EGFRT790M mutant” (Bioorg Med Chem, 2017)

How the values were obtained:
[1] = target: Epidermal growth factor receptor (Homo sapiens, UniProt P00533); assay type: ADME
[2] = target: Epidermal growth factor receptor (Homo sapiens, UniProt P00533, L858R/T790M)
A-431 = assay: Antiproliferative activity against human A431 cells harboring wild type EGFR assessed as decrease in cell viability after 72 hrs by MTT assay; assay type: ADME, cell-based; details: A-431, 72 h
NCI-H1975 [3] = assay: Antiproliferative activity against human NCI-H1975 cells harboring EGFR T790M/L858R double mutant assessed as decrease in cell viability after 72 hrs by MTT assay; assay type: functional, cell-based; details: NCI-H1975, 72 h
A549 = assay: Antiproliferative activity against human A549 cells harboring EGFR K-ras mutant assessed as decrease in cell viability after 72 hrs by MTT assay; assay type: functional, cell-based; details: A549, 72 h
HCC827 = assay: Antiproliferative activity against human HCC827 cells harboring EGFR del E746 to A750 mutant assessed as decrease in cell viability after 72 hrs by MTT assay; assay type: functional, cell-based; details: HCC827, 72 h
[4] = Antiproliferative activity against NHBE cells assessed as decrease in cell viability after 72 hrs by MTT assay; assay type: ADME, cell-based; details: Homo sapiens
[5] = tested on: Epidermal growth factor receptor (Homo sapiens), P00533 [L858R,T790M]; assay: Potency index, ratio of gefitinib IC50 to test compound IC50 for recombinant human EGFR T790M/L858R double mutant (695 to end residues)
NCI-H1975 [6] = assay: Induction of apoptosis in human NCI-H1975 cells harboring EGFR T790M/L858R double mutant assessed as early apoptotic cells at 1 uM after 72 hrs by annexin V/FITC staining-based flow cytometric method relative to control; assay type: functional
Outline: (§1)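 H1975 cells (ATCC), grown as monolayers at 37 °C in humidified 5% CO2, were incubated with compound at the indicated concentrations for 72 h. They were then stained with annexin V/FITC and analysed by flow cytometry. The data shown come from one representative experiment.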

NCI-H1975 [7] = assay: Induction of apoptosis in human NCI-H1975 cells harboring EGFR T790M/L858R double mutant assessed as late apoptotic cells at 1 uM after 72 hrs by annexin V/FITC staining-based flow cytometric method relative to control; assay type: functional
Outline: as §1

NCI-H1975 [8] = assay: Induction of apoptosis in human NCI-H1975 cells harboring EGFR T790M/L858R double mutant assessed as necrotic cells at 1 uM after 72 hrs by annexin V/FITC staining-based flow cytometric method relative to control; assay type: functional
Outline: as §1

NCI-H1975 [9] = assay: Induction of apoptosis in human NCI-H1975 cells harboring EGFR T790M/L858R double mutant assessed as viable cells at 1 uM after 72 hrs by annexin V/FITC staining-based flow cytometric method relative to control; assay type: functional; details: NCI-H1975, 72 h, read-out: Activity
Outline: as §1

NCI-H1975 [10] = assay: Induction of apoptosis in human NCI-H1975 cells harboring EGFR T790M/L858R double mutant assessed as early apoptotic cells at 4 uM after 72 hrs by annexin V/FITC staining-based flow cytometric method relative to control; assay type: functional
Outline: as §1

NCI-H1975 [11] = assay: Induction of apoptosis in human NCI-H1975 cells harboring EGFR T790M/L858R double mutant assessed as late apoptotic cells at 4 uM after 72 hrs by annexin V/FITC staining-based flow cytometric method relative to control; assay type: functional
Outline: as §1

NCI-H1975 [12] = assay: Induction of apoptosis in human NCI-H1975 cells harboring EGFR T790M/L858R double mutant assessed as necrotic cells at 4 uM after 72 hrs by annexin V/FITC staining-based flow cytometric method relative to control; assay type: functional
Outline: as §1

NCI-H1975 [13] = assay: Induction of apoptosis in human NCI-H1975 cells harboring EGFR T790M/L858R double mutant assessed as viable cells at 4 uM after 72 hrs by annexin V/FITC staining-based flow cytometric method relative to control; assay type: functional; details: NCI-H1975, 72 h, read-out: Activity
Outline: as §1

NCI-H1975 [14] = assay: Induction of apoptosis in human NCI-H1975 cells harboring EGFR T790M/L858R double mutant assessed as early apoptotic cells at 8 uM after 72 hrs by annexin V/FITC staining-based flow cytometric method relative to control; assay type: functional
Outline: as §1

NCI-H1975 [15] = assay: Induction of apoptosis in human NCI-H1975 cells harboring EGFR T790M/L858R double mutant assessed as late apoptotic cells at 8 uM after 72 hrs by annexin V/FITC staining-based flow cytometric method relative to control; assay type: functional
Outline: as §1

NCI-H1975 [16] = assay: Induction of apoptosis in human NCI-H1975 cells harboring EGFR T790M/L858R double mutant assessed as necrotic cells at 8 uM after 72 hrs by annexin V/FITC staining-based flow cytometric method relative to control; assay type: functional
Outline: as §1

NCI-H1975 [17] = assay: Induction of apoptosis in human NCI-H1975 cells harboring EGFR T790M/L858R double mutant assessed as viable cells at 8 uM after 72 hrs by annexin V/FITC staining-based flow cytometric method relative to control; assay type: functional; details: NCI-H1975, 72 h, read-out: Activity
Outline: as §1

NCI-H1975 [18] = assay: Induction of apoptosis in human NCI-H1975 cells harboring EGFR T790M/L858R double mutant after 72 hrs by annexin V/FITC staining-based flow cytometric method; assay type: functional, cell-based
Outline: as §1

`C=CC(=O)Nc1cccc(Nc2nc(Nc3ccc(/C=C/c4cc(Cl)cc(Cl)c4)cc3)ncc2Cl)c1` showed an IC50 [1] of 1.04 µM, an IC50 [2] of 0.0113 µM and an IC50 (A-431) of 6.56 µM. For the same compound, the IC50 (NCI-H1975 [3]) was 6.98 µM, the IC50 (A549) was 15.8 µM and the IC50 (HCC827) was 9.16 µM. The IC50 [4] was 35.2 µM and the Ratio IC50 [5] was 45 to 177.
`C=CC(=O)Nc1cccc(Nc2nc(Nc3ccc(/C=C/c4ccc(C)cc4C)cc3)ncc2F)c1` showed an IC50 [1] of 0.387 µM, an IC50 [2] of 0.0081 µM and an IC50 (A-431) of 3.11 µM. The IC50 (NCI-H1975 [3]) was 7.16 µM, the IC50 (A549) was 1.32 µM and the IC50 (HCC827) was > 20 µM. For the same compound, the IC50 [4] was 10.4 µM and the Ratio IC50 [5] was 45 to 177.
`C=CC(=O)Nc1cccc(Nc2nc(Nc3ccc(/C=C/c4cc(Cl)cc(Cl)c4)cc3)ncc2F)c1` gave an IC50 [1] of 0.388 µM, an IC50 [2] of 0.0142 µM and an IC50 (A-431) of 1.29 µM. It also gave an IC50 (NCI-H1975 [3]) of 6.98 µM, an IC50 (A549) of 7.01 µM and an IC50 (HCC827) of 10.8 µM. The IC50 [4] was 5.42 µM and the Ratio IC50 [5] was 45 to 177.
`C=CC(=O)Nc1cccc(Oc2nc(Nc3ccc(/C=C/c4cc(C)cc(C)c4)cc3)ncc2Cl)c1` showed an IC50 [1] of 0.087 µM, an IC50 [2] of 0.0224 µM and an IC50 (A-431) of 4.71 µM. For the same compound, the IC50 (NCI-H1975 [3]) was 13.7 µM, the IC50 (A549) was 10.8 µM and the IC50 (HCC827) was 11.7 µM. It also gave an IC50 [4] of 6.07 µM and a Ratio IC50 [5] of 45 to 177.
With `C=CC(=O)Nc1cccc(Nc2nc(Nc3ccc(/C=C/c4ccc(C)cc4C)cc3)ncc2Cl)c1` the IC50 [1] was 0.996 µM, the IC50 [2] was 0.0068 µM and the IC50 (A-431) was 3.16 µM. The IC50 (NCI-H1975 [3]) was 4.39 µM, the IC50 (A549) was 4.94 µM and the IC50 (HCC827) was 9.71 µM. For the same compound, the IC50 [4] was 15.8 µM and the Ratio IC50 [5] was 45 to 177.
Compound `C=CC(=O)Nc1cccc(Nc2nc(Nc3ccc(/C=C/c4cc(C)cc(C)c4)cc3)ncc2F)c1` has an IC50 [1] of 0.539 µM, an IC50 [2] of 0.011 µM and an IC50 (A-431) of 10.6 µM. It also gave an IC50 (NCI-H1975 [3]) of 2.91 µM, an IC50 (A549) of 12.8 µM and an IC50 (HCC827) of 2.07 µM. It also gave an IC50 [4] of 22.5 µM, an Activity (NCI-H1975 [6]) of 17.7% and an Activity (NCI-H1975 [7]) of 22.7%. The Activity (NCI-H1975 [8]) was 3.7%, the viability at 1 µM (NCI-H1975 [9]) was 55.9% and the Activity (NCI-H1975 [10]) was 27.1%. For the same compound, the Activity (NCI-H1975 [11]) was 25.8%, the Activity (NCI-H1975 [12]) was 1.4% and the viability at 4 µM (NCI-H1975 [13]) was 45.7%. For the same compound, the Activity (NCI-H1975 [14]) was 3.7%, the Activity (NCI-H1975 [15]) was 76.1% and the Activity (NCI-H1975 [16]) was 13.2%. The viability at 8 µM (NCI-H1975 [17]) was 7%, the Activity (NCI-H1975 [18]) was “Dose-dependent effect” and the Ratio IC50 [5] was 45 to 177.
`C=CC(=O)Nc1cccc(Nc2nc(Nc3ccc(/C=C/c4cc(OC)cc(OC)c4)cc3)ncc2Cl)c1` gave an IC50 [1] of 0.216 µM, an IC50 [2] of 0.0157 µM and an IC50 (A-431) of 1.78 µM. For the same compound, the IC50 (NCI-H1975 [3]) was 3.76 µM, the IC50 (A549) was 6.84 µM and the IC50 (HCC827) was 3.32 µM. The IC50 [4] was 9.18 µM and the Ratio IC50 [5] was 45 to 177.
Work on `C=CC(=O)Nc1cccc(Nc2nc(Nc3ccc(/C=C/c4cc(C)cc(C)c4)cc3)ncc2Cl)c1` yielded an IC50 [1] of 0.607 µM, an IC50 [2] of 0.0265 µM and an IC50 (A-431) of 5.56 µM. It also gave an IC50 (NCI-H1975 [3]) of 2.32 µM, an IC50 (A549) of 5.59 µM and an IC50 (HCC827) of 4 µM. The IC50 [4] was 17 µM and the Ratio IC50 [5] was 45 to 177.
Compound `C=CC(=O)Nc1cccc(Nc2nc(Nc3ccc(N4CCN(C(C)=O)CC4)cc3OC)ncc2C(F)(F)F)c1` [ROCILETINIB] has an IC50 (A-431) of 1.79 µM, an IC50 (NCI-H1975 [3]) of 0.137 µM and an IC50 (A549) of 3.24 µM. The IC50 (HCC827) was 0.031 µM and the IC50 [4] was 23.8 µM.
